# Measurements: ChEMBL document CHEMBL1138921, “Discovery of 3,5-bis(trifluoromethyl)benzyl L-arylglycinamide based potent CCR2 antagonists” (Bioorg Med Chem Lett, 2006)
# Target: T1, C-C chemokine receptor type 2 (Homo sapiens, UniProt P41597)
# Assay: Displacement of [125I]MCP1 from human CCR2 expressed in CHO cells at 1 uM
# Format: cell-based
# Outline: (§1)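 Competition binding: CHO cells stably expressing human CCR2b (5 × 10⁴) incubated with ¹²⁵I-hMCP-1 (20–50 pM) plus varied unlabeled competitor, 60 min, room temperature, in 50 mM HEPES, 5 mM MgCl₂, 1 mM CaCl₂, pH 7.4. Ended by filtration through polyethyleneimine-soaked GF/B filters, washed with 25 mM HEPES pH 7.5/500 mM NaCl. Values given as IC₅₀ or % inhibition at 1 µM.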
# Target sequence in this assay (P41597 whole entry, looked up): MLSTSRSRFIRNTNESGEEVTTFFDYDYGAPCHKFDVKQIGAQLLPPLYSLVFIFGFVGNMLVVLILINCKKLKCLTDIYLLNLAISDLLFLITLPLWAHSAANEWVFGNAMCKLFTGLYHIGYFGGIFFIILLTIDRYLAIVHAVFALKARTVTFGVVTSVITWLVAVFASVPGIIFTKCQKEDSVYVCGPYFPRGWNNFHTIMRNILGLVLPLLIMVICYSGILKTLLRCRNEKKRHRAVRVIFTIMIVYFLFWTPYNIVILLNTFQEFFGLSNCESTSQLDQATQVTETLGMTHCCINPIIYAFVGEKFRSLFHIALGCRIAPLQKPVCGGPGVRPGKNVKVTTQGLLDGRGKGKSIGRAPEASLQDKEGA
row,SMILES,inhibition [%]
1,CC(C)CCNC(C(=O)NCc1cc(C(F)(F)F)cc(C(F)(F)F)c1)c1ccccc1 (centres undefined),0
2,CN(C)CCN[C@H](C(=O)NCc1cccc(C(F)(F)F)c1)c1ccccc1,5
3,CN(C)CCNC(C(=O)NCc1cc(C(F)(F)F)cc(C(F)(F)F)c1)c1ccc(F)c(F)c1 (centres undefined),33
4,CN(C)CCN[C@H](C(=O)N(C)Cc1cc(C(F)(F)F)cc(C(F)(F)F)c1)c1ccccc1,20
5,COc1ccc([C@H](NCCN(C)C)C(=O)NCc2cc(C(F)(F)F)cc(C(F)(F)F)c2)cc1,47
6,CN(C)CCN[C@H](CNC(=O)c1cc(C(F)(F)F)cc(C(F)(F)F)c1)c1ccccc1,0
7,CC(NC(=O)[C@@H](NCCN(C)C)c1ccccc1)c1cc(C(F)(F)F)cc(C(F)(F)F)c1 (some centres undefined),28
8,CN(C)CCN[C@H](C(=O)NCc1cc(C(F)(F)F)cc(C(F)(F)F)c1)C1CCCCC1,9
9,O=C(NCc1cc(C(F)(F)F)cc(C(F)(F)F)c1)[C@@H](NCCCN1CCCCC1)c1ccccc1,26
10,CN(C)CCNC(C(=O)NCc1cc(C(F)(F)F)cc(C(F)(F)F)c1)c1ccc(Br)cc1 (centres undefined),25
11,NCCNC(C(=O)NCc1cc(C(F)(F)F)cc(C(F)(F)F)c1)c1ccccc1 (centres undefined),14
12,CN(C)CCNC(C(=O)NCc1cc(C(F)(F)F)cc(C(F)(F)F)c1)c1cccc(Br)c1 (centres undefined),17
13,Cc1cc(C)cc(CNC(=O)[C@@H](NCCN(C)C)c2ccccc2)c1,0
14,CN(C)CCN[C@H](CN(C)S(=O)(=O)c1cc(C(F)(F)F)cc(C(F)(F)F)c1)c1ccccc1,0
15,CN(C)CCN[C@H](COCc1cc(C(F)(F)F)cc(C(F)(F)F)c1)c1ccccc1,6
16,CN(C)CCN[C@H](C(=O)NCc1ccccc1C(F)(F)F)c1ccccc1,1
17,CN(C)CCN[C@H](CNS(=O)(=O)c1cc(C(F)(F)F)cc(C(F)(F)F)c1)c1ccccc1,0
18,CC(=O)N(Cc1cc(C(F)(F)F)cc(C(F)(F)F)c1)C[C@@H](NCCN(C)C)c1ccccc1,4
19,CN(C)CCN[C@@H](C(=O)NCc1cc(C(F)(F)F)cc(C(F)(F)F)c1)c1ccc(F)cc1,8
20,CN(C)CCN[C@@H](Cc1ccc(F)cc1)C(=O)NCc1cc(C(F)(F)F)cc(C(F)(F)F)c1,1
21,CN(C)CCN[C@H](C(=O)NCc1ccc(C(F)(F)F)cc1)c1ccccc1,7
22,COCCNC(C(=O)NCc1cc(C(F)(F)F)cc(C(F)(F)F)c1)c1ccccc1 (centres undefined),0
23,CN(C)CCN[C@H](CN(Cc1cc(C(F)(F)F)cc(C(F)(F)F)c1)S(C)(=O)=O)c1ccccc1,0
24,CN(C)CCNCC(=O)NCc1cc(C(F)(F)F)cc(C(F)(F)F)c1,0

# Target: Substance-P receptor (Homo sapiens, UniProt P25103)
# Sequence (P25103 whole entry): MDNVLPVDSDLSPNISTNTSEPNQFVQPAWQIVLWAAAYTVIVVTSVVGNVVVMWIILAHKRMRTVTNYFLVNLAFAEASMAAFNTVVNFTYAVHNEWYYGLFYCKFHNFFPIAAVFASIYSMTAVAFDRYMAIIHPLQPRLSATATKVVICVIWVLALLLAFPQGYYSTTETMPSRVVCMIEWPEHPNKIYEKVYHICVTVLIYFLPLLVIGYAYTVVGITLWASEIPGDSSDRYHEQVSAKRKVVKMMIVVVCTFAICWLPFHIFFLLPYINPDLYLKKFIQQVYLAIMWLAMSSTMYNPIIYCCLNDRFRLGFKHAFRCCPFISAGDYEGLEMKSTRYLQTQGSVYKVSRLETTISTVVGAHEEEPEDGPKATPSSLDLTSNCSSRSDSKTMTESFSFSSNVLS
# Assay: Binding affinity to human NK1 receptor
row,SMILES,IC50 [µM]
1,CN(C)CCN[C@H](C(=O)NCc1cc(C(F)(F)F)cc(C(F)(F)F)c1)c1ccc(F)cc1,0.65

# Target: T1, C-C chemokine receptor type 2
# Assay: Displacement of [125I]MCP1 from human CCR2 expressed in CHO cells
# Format: cell-based
# Outline: as §1
SMILES,IC50 [µM],Ki [µM]
CC1CCCCN1CCN[C@H](C(=O)NCc1cc(C(F)(F)F)cc(C(F)(F)F)c1)c1ccccc1 (some centres undefined),0.838,
CC1CCN(CCN[C@H](C(=O)NCc2cc(C(F)(F)F)cc(C(F)(F)F)c2)c2ccccc2)CC1,0.756,
O=C(NCc1cc(C(F)(F)F)cc(C(F)(F)F)c1)C(NCCN1CCOCC1)c1ccccc1 (centres undefined),0.575,
CN(C)CCN[C@@H](C(=O)NCc1cc(C(F)(F)F)cc(C(F)(F)F)c1)c1cccs1,0.865,
CN(C)CCNC(C(=O)NCc1cc(C(F)(F)F)cc(C(F)(F)F)c1)c1ccco1 (centres undefined),0.592,
O=C(NCc1cc(C(F)(F)F)cc(C(F)(F)F)c1)[C@@H](NCCN1CCCCC1)c1ccccc1,0.219,
Nc1ccc(C(F)(F)F)cc1C(=O)NCC(=O)NCC1CCN(Cc2ccc(Cl)cc2)CC1,0.2,
O=C(O)c1cc2cc(O)ccc2n1Cc1ccc(Cl)c(Cl)c1,,0.029
Cc1ccc2c(c1)C1(CCN(CCc3coc(-c4ccc(F)cc4)n3)CC1)OC(=O)N2,0.032,
O=C(NCc1cc(C(F)(F)F)cc(C(F)(F)F)c1)[C@@H](NCCN1CCC(c2ccccc2)CC1)c1ccccc1,0.822,
O=C(NCc1cc(C(F)(F)F)cc(C(F)(F)F)c1)[C@@H](NCCN1CCCCCC1)c1ccccc1,0.4,
CN(C)CCN[C@H](C(=O)NCc1cc(C(F)(F)F)cc(C(F)(F)F)c1)c1ccsc1,0.424,
CCN(CC)CCNC(C(=O)NCc1cc(C(F)(F)F)cc(C(F)(F)F)c1)c1ccccc1 (centres undefined),0.678,
CN(C)CCN[C@H](C(=O)NCc1cc(C(F)(F)F)cc(C(F)(F)F)c1)c1ccc(F)cc1,0.77,
O=C(NCc1cc(C(F)(F)F)cc(C(F)(F)F)c1)[C@@H](NCCN1CCCCC1)c1ccc(F)cc1,0.175,
CN(C)CCNC(C(=O)NCc1cc(C(F)(F)F)cc(C(F)(F)F)c1)c1ccccc1 (centres undefined),1.48,
CN(C)CCNC(C(=O)NCc1cc(C(F)(F)F)cc(C(F)(F)F)c1)c1ccc(Cl)cc1 (centres undefined),1.1,
O=C(NCc1cc(C(F)(F)F)cc(C(F)(F)F)c1)C(NCCN1CCCCC1)c1ccccc1 (centres undefined),0.342,
O=C(NCc1cc(C(F)(F)F)cc(C(F)(F)F)c1)C(NCCN1CCCC1)c1ccccc1 (centres undefined),0.521,
CN(C)CCN[C@H](C(=O)NCc1cc(C(F)(F)F)cc(C(F)(F)F)c1)c1ccccc1,1,

# Test system: Monocyte
# Assay: Inhibition of MCP1-induced chemotaxis of human monocytes
# Format: functional, cell-based
# Outline: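 Human monocytes loaded with Calcein-AM in Hanks' buffer with 0.01% BSA, 37 °C, 30 min, then washed and resuspended in phenol red-free RPMI 1640 with 0.01% BSA. Migration toward MCP-1 measured in disposable 96-well chemotaxis plates (5.7 mm diameter wells), 1.5 × 10⁵ cells/well.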
SMILES,Kb [µM],IC50 [µM]
O=C(/C=C/c1ccc(Cl)c(Cl)c1)NCCCCCN1CCC(c2c[nH]c3ccc(O)cc23)CC1,0.025,
O=C(O)c1cc2cc(O)ccc2n1Cc1ccc(Cl)c(Cl)c1,,0.06
O=C(NC(=O)c1ccc2nccnc2c1)Nc1cccc(-c2ccccc2)c1,,0.06
Cc1ccc2c(c1)C1(CCN(CCc3coc(-c4ccc(F)cc4)n3)CC1)OC(=O)N2,,1
